Measured values from ChEMBL document CHEMBL3259621, “Novel merosesquiterpene exerts a potent antitumor activity against breast cancer cells in vitro and in vivo” (Eur J Med Chem, 2014).

Key:
[1] = system: MCF7; assay: Cytotoxicity against human MCF7 cells after 3 days by SRB assay; type: functional, cell-based; settings: MCF7, 72 h
Procedure, shortened: (§1)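 Cells seeded in quadruplicate at 5 × 10³ cells/cm². Compound added at 24 h over increasing concentrations for 3 days. Cells fixed with cold 10% TCA, stained with 0.4% sulforhodamine B in 1% acetic acid, dye solubilized in 10 mM Tris pH 10.5, OD read at 492 nm. IC50 taken by linear interpolation of the semi-log dose-response curve. DMSO below 0.1% final.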

[2] = system: A549; assay: Cytotoxicity against human A549 cells after 3 days by SRB assay; type: functional, cell-based; settings: A549, 72 h; procedure, shortened: as §1
[3] = system: T84; assay: Cytotoxicity against human T84 cells after 3 days by SRB assay; type: functional, cell-based; settings: T84, 72 h; procedure, shortened: as §1
[4] = Cytotoxicity against mouse E0771 cells after 3 days by SRB assay; type: functional, cell-based; settings: E0771, 72 h
Procedure, shortened: (§2)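 Cells seeded at 5 × 10³ cells/cm² in quadruplicate and, after 24 h, treated with increasing concentrations for 3 days. Compounds diluted from DMSO stock, final DMSO <0.1% v/v. Cells were fixed with cold 10% TCA, stained with 0.4% sulforhodamine B in 1% acetic acid, and dye solubilised in 10 mM Tris-base pH 10.5. OD read at 492 nm. IC50 obtained by linear interpolation on a semi-log dose-response curve.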

[5] = system: MDA-MB-231; assay: Cytotoxicity against human MDA-MB-231 cells after 3 days by SRB assay; type: functional, cell-based; settings: MDA-MB-231, 72 h; procedure, shortened: as §2
[6] = system: T47D; assay: Cytotoxicity against human T47D cells after 3 days by SRB assay; type: functional, cell-based; settings: 72 h; procedure, shortened: as §2
[7] = Cytotoxicity against human MCF10A cells after 3 days by SRB assay; type: cell-based; settings: MCF-10A, 72 h; procedure, shortened: as §2
[8] = system: HT-29; assay: Cytotoxicity against human HT-29 cells after 3 days by SRB assay; type: functional, cell-based; settings: HT-29, 72 h; procedure, shortened: as §2
[9] = system: RKO; assay: Cytotoxicity against human RKO cells after 3 days by SRB assay; type: functional, cell-based; settings: 72 h; procedure, shortened: as §2
[10] = system: SW480; assay: Cytotoxicity against human SW480 cells after 3 days by SRB assay; type: functional, cell-based; settings: SW480, 72 h; procedure, shortened: as §2
[11] = Cytotoxicity against human CCD-18Co cells after 3 days by SRB assay; type: cell-based; settings: 72 h; procedure, shortened: as §2
[12] = Therapeutic index, ratio of IC50 for human MCF10A cells to IC50 for human MCF7 cells; type: cell-based, MCF-10A; settings: MCF10A cells versus MCF7 cells, read-out: Ratio IC50
[13] = Therapeutic index, ratio of IC50 for human MCF10A cells to IC50 for human MDA-MB-231 cells; type: cell-based, MCF-10A; settings: MCF10A cells versus MDA-MB-231 cells, read-out: Ratio IC50
[14] = Therapeutic index, ratio of IC50 for human MCF10A cells to IC50 for human T47D cells; type: cell-based, MCF-10A; settings: MCF10A cells versus T47D cells, read-out: Ratio IC50
[15] = Therapeutic index, ratio of IC50 for human MCF10A cells to IC50 for mouse E0771 cells; type: cell-based, MCF-10A; settings: MCF10A cells versus E0771 cells, read-out: Ratio IC50
[16] = Therapeutic index, ratio of IC50 for human CCD-18Co cells to IC50 for human T84 cells; type: cell-based, T84; CCD-18Co; settings: CCD-18Co cells versus T84 cells, read-out: Ratio IC50
[17] = Therapeutic index, ratio of IC50 for human CCD-18Co cells to IC50 for human HT-29 cells; type: cell-based; settings: CCD-18Co cells versus HT-29 cells, read-out: Ratio IC50
[18] = Therapeutic index, ratio of IC50 for human CCD-18Co cells to IC50 for human RKO cells; type: cell-based; settings: CCD-18Co cells versus RKO cells, read-out: Ratio IC50
[19] = Therapeutic index, ratio of IC50 for human CCD-18Co cells to IC50 for human SW480 cells; type: cell-based; settings: CCD-18Co cells versus SW480 cells, read-out: Ratio IC50

Row | SMILES | IC50 [1] | IC50 [2] | IC50 [3] | also measured
1 | C=C1CC[C@@H]2[C@](C)(CCC[C@]2(C)C(=O)OC)[C@H]1Cc1c(C)ccc(C(=O)OC)c1O | 45.1 µM | 27 µM | 40 µM | –
2 | O=c1[nH]cc(F)c(=O)[nH]1 [FLUOROURACIL] | 2.86 µM | – | – | IC50 [4]: 0.28 µM; IC50 [5]: 18.1 µM; IC50 [6]: 10.6 µM; IC50 [7]: 8.06 µM; IC50 [8]: 2.58 µM; IC50 [9]: 4.39 µM; IC50 [10]: 3.69 µM; IC50 [11]: 9.26 µM; selectivity ratio [12]: 2.82; selectivity ratio [13]: 0.44; selectivity ratio [14]: 0.76; selectivity ratio [15]: 28.8; selectivity ratio [16]: 2.76; selectivity ratio [17]: 3.6; selectivity ratio [18]: 2.11; selectivity ratio [19]: 2.51
3 | C=C1CC[C@@H]2[C@](C)(CCC[C@]2(C)C(=O)OC)[C@H]1Cc1c(C)ccc(C(=O)OC)c1C(=O)OC | 33 µM | 19.9 µM | 25 µM | –
4 | C=C1CC[C@@H]2[C@](C)(CCC[C@]2(C)C(=O)OC)[C@H]1Cc1c(C)cccc1C(=O)OC | 40.4 µM | 28.1 µM | 29 µM | –
5 | C=C1CC[C@@H]2[C@](C)(CCC[C@]2(C)C(=O)OC)[C@H]1Cc1c(C)ccc2c1C(=O)C(OC)=CC2=O | 16 µM | 17.5 µM | 16.7 µM | –
6 | C=C1CC[C@@H]2[C@](C)(CCC[C@]2(C)C(=O)OC)[C@H]1Cc1c(C)ccc2c1C(=O)C(O)=CC2=O | 38.4 µM | 41.2 µM | 30 µM | –
7 | C=C1CC[C@@H]2[C@](C)(CCC[C@]2(C)C(=O)OC)[C@H]1Cc1c(C)cccc1C#N | 39.6 µM | 20.2 µM | 23.7 µM | –
